Data as given in PMC5652303 (European journal of medicinal chemistry, 2017).
pIC50: −log10 of the molar value. “And” between values parts separate entries of the source, which are not always exact repeats. Equal entries are not always repeated.

Assays:
49-mer DNA duplex 25 = test: H2O2-induced DNA interstrand cross-link; format: biochemical; conditions: for DNA ICL cross-linking yield without H2O2: no H2O2, duplex 25, pH 8 phosphate buffer; for Kinetics of ICL formation: Time of completion: phosphate buffer pH 8; for ICL formation rate constant relative to 1a: rate constants of Table 1
How it was run: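 The 32P-labelled strand (0.5 µM) was annealed to 1.5 equiv of complement at 65 °C for 3 min in 10 mM potassium phosphate pH 7 with 100 mM NaCl, then cooled slowly overnight. Duplex, NaCl, potassium phosphate (pH 6–8), H2O2 and compound (100 µM–2 mM, in CH3CN) were incubated 24 h; some runs went 48 h. Reactions were quenched with 90% formamide loading buffer and run on 20% denaturing PAGE with phosphorimaging. Yields were corrected for the no-H2O2 control.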

[1] = Monomer reaction with H2O2 by NMR analysis; format: physicochemical; conditions: for Disappearance of starting materials: Time of completion / Disappearance of starting materials: kobs / QM formation: Time of completion / QM formation: kobs: DMSO/deuterated phosphate buffer pH 8 (3:2), with H2O2; for Time to completion of reaction with H2O2 (oxidative deboronation): phosphate buffer pH 8 in D2O/DMSO 2:3, SI Figures S14, 15, 17, 18
[2] = test system: ovarian cancer SKOV3 cell; test: Cytotoxicity in SKOV3 cells; format: cell-based; conditions: for pIC50: Homo sapiens, SK-OV-3; for Cytotoxicity (initial test): SKOV3 cells
How it was run: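 Cells grown in RPMI 1640 with 5% FBS and 2 mM L-glutamine, seeded at 5,000–10,000 cells/well in 384-well plates, and left 2–3 h at 37 °C, 5% CO2. Compounds were made as 20 mM DMSO stocks and serially diluted 2-fold ten times, then added at 1:100. After 48 h, viability was read by CellTiter-Glo luminescence after 10 min at room temperature. IC50 came from four-parameter nonlinear regression.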

normal lymphocytes = test: Viability of normal lymphocytes, annexin/PI binding assay; format: cell-based, human; conditions: healthy donors (n=2), 10 µM, 24 hours
How it was run: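 Lymphocytes were separated from healthy donors' peripheral blood on a Ficoll-hypaque gradient and suspended in RPMI with 10% autologous plasma. After compound exposure, the percentage of viable cells was scored by annexin V/propidium iodide binding.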

[3] = test system: H2AX phosphorylation at Ser139; test: DNA damage response: H2AX phosphorylation in CLL lymphocytes, flow cytometry; format: cell-based, human; conditions: 10 µM, 24 hours
How it was run: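 Lymphocytes were isolated from CLL patients' peripheral blood on a Ficoll-hypaque gradient and held in RPMI with 10% autologous plasma. After compound exposure, cells were washed in PBS, fixed in ice-cold 70% ethanol and stored at −20 °C. They were then permeabilised, stained with FITC anti-H2AX Ser139 antibody, and analysed by flow cytometry.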

[4] = Chemical stability of the compounds; format: physicochemical; conditions: for Hydrolysis of the acetate group: NMR, phosphate buffer pH 8 in D2O/DMSO 2:3, before addition of H2O2
[5] = test system: 60 human cancer cell lines; test: NCI DTP in vitro cancer cell screen; format: cell-based; conditions: 10 µM, most of the 60 cell lines
How it was run: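 NCI DTP screen. Human tumour cell lines were grown in RPMI 1640 with 5% FBS and 2 mM L-glutamine. Cells were plated in 96-well plates at 5,000–40,000 cells/well, set by each line's doubling time, and treated at a single 10 µM dose.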

breast cancer MDA-MB-468 = test: Cytotoxicity towards tumor cells; format: cell-based; conditions: Homo sapiens, MDA-MB-468, 48 h

SMILES | DNA ICL cross-linking yield without H2O2 (49-mer DNA duplex 25; 2 mM compound, 37 °C) | Kinetics of ICL formation: Time of completion (49-mer DNA duplex 25) [min] | Disappearance of starting materials: Time of completion [1] [min] | Disappearance of starting materials: kobs [1] | QM formation: Time of completion [1] [min] | QM formation: kobs [1] | pIC50 [2] | Toxicity to normal lymphocytes (normal lymphocytes) | Induction of DNA damage response (H2AX phosphorylation) [3] | Cytotoxicity (initial test) [2] | Hydrolysis of the acetate group [4] | Chemical stability [4] | other results
CC1(C)OB(c2c(CBr)cccc2CBr)OC1(C)C [1a] | 0% | 600 | 60 | 39.0 ± 1.5 10^−5 s^−1 | 60 | 9.5 ± 0.2 10^−5 s^−1 | 5.20 | no significant toxicity | induction of DNA damage response | – | – | – | –
CC(=O)OCc1cccc(COC(C)=O)c1B1OC(C)(C)C(C)(C)O1 [1b, (2-(4,4,5,5-Tetramethyl-1,3,2-dioxaborolan-2-yl)-1,3-phenylene)bis(methylene) diacetate] | – | – | 240 | 19.4 ± 1.2 10^−5 s^−1 | 240 | – | – | – | – | not cytotoxic | hydrolyzed prior to addition of H2O2 | – | –
COc1cc(CBr)c(B2OC(C)(C)C(C)(C)O2)c(CBr)c1 [2a, 2-(2,6-Bis(bromomethyl)-4-methoxyphenyl)-4,4,5,5-tetramethyl-1,3,2-dioxaborolane] | – | 240 | 42 | 56.7 ± 4.3 10^−5 s^−1 | 50 | 38.3 ± 2.2 10^−5 s^−1 | 5.28 | no significant toxicity | induction of DNA damage response | – | – | chemically stable | ICL formation rate constant relative to 1a (49-mer DNA duplex 25): 2–3 times; Growth percentage of most cell lines, single dose screening [5]: less than 50%
COc1cc(COC(C)=O)c(B2OC(C)(C)C(C)(C)O2)c(COC(C)=O)c1 [2b, (5-Methoxy-2-(4,4,5,5-tetramethyl-1,3,2-dioxaborolan-2-yl)-1,3-phenylene)bis(methylene) diacetate] | – | – | 480 | 9.1 ± 0.6 10^−5 s^−1 | 480 | – | – | – | – | not cytotoxic | hydrolyzed prior to addition of H2O2 | – | Time to completion of reaction with H2O2 (oxidative deboronation) [1]: not finished within one hour
COc1cc(OC)c(CBr)c(B2OC(C)(C)C(C)(C)O2)c1CBr [3a, 2-(2,6-Bis(bromomethyl)-3,5-dimethoxyphenyl)-4,4,5,5-tetramethyl-1,3,2-dioxaborolane] | 17 ± 3% and 17% | – | – | – | – | – | – | – | – | – | – | not stable and easily decomposed even at 0 °C | –
COc1c(CBr)c(B2OC(C)(C)C(C)(C)O2)c(CBr)c(OC)c1OC [4a, 2-(2,6-Bis(bromomethyl)-3,4,5-trimethoxyphenyl)-4,4,5,5-tetramethyl-1,3,2-dioxaborolane] | 0% | – | – | – | – | – | – | – | – | not cytotoxic | – | more stable than 3a | DNA ICL cross-linking yield with H2O2 (49-mer DNA duplex 25; 2 mM compound, 2 mM H2O2, duplex 25, pH 8 phosphate buffer, 37 °C): 0%; ICL yield after incubation of ICL products at pH 6 (49-mer DNA duplex 25; ICLs generated at pH 6, then incubated at pH 6, 37 °C, 24 h): remained unchanged; ICL yield after incubation of ICL products at pH 8 (49-mer DNA duplex 25; ICLs generated at pH 6, then incubated at pH 8, 37 °C, 24 h): 3.0 ± 0.5%; ICL yield of ICL products generated with 4a at pH 6 (49-mer DNA duplex 25; duplex 25, generated at pH 6, before further incubation): 16.6 ± 1.0%; DNA ICL product formation at pH 7 or higher pH (49-mer DNA duplex 25; with H2O2, pH 7 or higher): not formed
CC1(C)OB(c2c(CBr)cc(O)cc2CBr)OC1(C)C [5a, 3,5-Bis(bromomethyl)-4-(4,4,5,5-tetramethyl-1,3,2-dioxaborolan-2-yl)phenol] | – | 300 | 40 | 61.7 ± 3.2 10^−5 s^−1 | 40 | 58.3 ± 4.3 10^−5 s^−1 | 5.42 | no significant toxicity | induction of DNA damage response | – | – | relatively stable | ICL formation rate constant relative to 1a (49-mer DNA duplex 25): 2–3 times
CC(=O)OCc1cc(O)cc(COC(C)=O)c1B1OC(C)(C)C(C)(C)O1 [5b, (5-Hydroxy-2-(4,4,5,5-tetramethyl-1,3,2-dioxaborolan-2-yl)-1,3-phenylene)bis(methylene) diacetate] | – | – | 480 | 8.3 ± 0.5 10^−5 s^−1 | 480 | – | – | – | – | – | hydrolyzed prior to addition of H2O2 | – | Time to completion of reaction with H2O2 (oxidative deboronation) [1]: not finished within one hour
O=C(O)CCCc1ccc(N(CCCl)CCCl)cc1 [Chlorambucil, chlorambucil] | – | – | – | – | – | – | – | – | – | – | – | – | pIC50 (breast cancer MDA-MB-468): 4.46
N[C@@H](Cc1ccc(N(CCCl)CCCl)cc1)C(=O)O [Melphalan, melphalan] | – | – | – | – | – | – | – | – | – | – | – | – | pIC50 (breast cancer MDA-MB-468): 4.31
